# Assay results gathered from unrelated publications.
# Compare with care: the assays were run in different laboratories.
# Target: Mitogen-activated protein kinase 10 (MAPK10, Homo sapiens, UniProt P53779)
SMILES,test,setting,measurement,value
N#Cc1ccc(NC(=O)Nc2ccccc2)cc1,"cell-free assay, competition with immobilised ligand",25 µM,remaining binding,65%
CO[C@@H]1[C@H](N(C)C(=O)c2ccccc2)C[C@H]2O[C@]1(C)n1c3ccccc3c3c4c(c5c6ccccc6n2c5c31)C(=O)NC4,"enzyme activity, inhibitor",1 µM,inhibition,33%
C1=C/COCc2cc(ccc2OCCN2CCCC2)Nc2nccc(n2)-c2cccc(c2)COC/1,cell-free assay,0.1 µM,remaining signal,33%
COc1ccc2oc(-c3ccc4nc(N)oc4c3)c/c(=N\c3ccccc3NC(=O)CCN)c2c1,binding,1 µM,remaining binding,113%
CCCCC(=O)Nc1ccc(-c2ccc3ncn(CCC)c(=O)c3c2)cn1,"binding, competition with immobilised ligand",0.5 µM,remaining binding,80%
C[C@H]1CC[C@H](n2c3cnccc3c3cnc(Nc4ccc5c(n4)CCN(C(=O)CO)C5)nc32)CC1,cell-free assay,1 µM,remaining signal,2.6%
C#Cc1cc(-c2cc(Nc3nc(N[C@@H](C)c4ccc(F)cn4)ncc3Cl)n[nH]2)ccc1C=O,"enzyme activity, inhibitor",0.2 µM,inhibition,6.29%
C#Cc1cnc(Nc2ccnc(CO)c2)nc1Nc1ccccc1S(C)(=O)=NC#N (stereo not shown),cell-free assay,1 µM,remaining signal,91%
C=CC(=O)N1CCC([C@@H]2CCNc3c(C(N)=O)c(-c4ccc(Oc5ccccc5)cc4)nn32)CC1,"enzyme activity, inhibitor",1 µM,inhibition,25%
CN1CCN(C(=O)c2ccc(NC(=O)Nc3ccc(N(C)c4ccnc(Nc5ccc(CS(C)(=O)=O)cc5)n4)cc3)cc2)CC1,binding,1 µM,remaining binding,8.6%
